Molecules are shown by their SMILES. pIC50: −log10 of the molar value. Calls of active or inactive are those of the source. No cut-off for these calls is given here. A value given as a limit tells only on which side of the number the result lay.

The test system of assay [1] is HT-29. In words: Antiproliferative activity against human HT-29 cells after 72 hrs by SRB assay. Format: functional, cell-based. The settings on record: HT-29, 72 h. The method, boiled down: (§1)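 SRB assay. HT-29 grown in DMEM; HepG2 and MCF-7 grown in RPMI-1640, all with 10% heat-inactivated FBS at 37 °C under 5% CO2. Cells seeded at 1000–2000/well, left 24 h, then exposed to a range of concentrations for 72 h. Fixed with 10% TCA for 1 h at 4 °C, stained with 0.4% SRB, OD read at 564 nm. IC50 taken from a Boltzmann sigmoidal nonlinear fit. Mean ± S.D. of three separate experiments.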
In general terms: In SRB staining, fixed cells bind dye roughly in proportion to their protein.

Assay [2] concerns HepG2. In words: Antiproliferative activity against human HepG2 cells after 72 hrs by SRB assay. The settings on record: HepG2, 72 h. Format: functional, cell-based.
Assay [3] deals with HepG2. In words: Induction of apoptosis in human HepG2 cells assessed as increase in caspase-3 expression at IC50 by sandwich ELISA relative to untreated control. Format: functional.
Assay [4] deals with HepG2. In words: Cell cycle arrest in human HepG2 cells assessed as reduction in S phase at IC50 for 24 hrs by propidium iodide staining-based FACS analysis relative to untreated control. Format: functional. Summed up:
(§2)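 HepG2 cells exposed 24 h at each compound's preset concentration. Then washed in ice-cold PBS, fixed in ice-cold 70% ethanol, treated with 0.1 mg/ml RNase and stained with PI. DNA content read by flow cytometry, and phase distribution compared with untreated control. Triplicate experiments.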
On the technique in general: A flow cytometer gives signals particle by particle.

Assay [5] has as its system HepG2. Nature of the assay: Induction of apoptosis in human HepG2 cells assessed as upregulation of Bax expression at IC50 by sandwich ELISA relative to untreated control. It counts as functional.
Assay [6] has as its system HepG2. Nature of the assay: Induction of apoptosis in human HepG2 cells assessed as apoptotic cells after 24 hrs by annexin-V/FITC-propidium iodide staining-based FACS analysis relative to untreated control. It counts as functional. Summed up:
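HepG2 cells treated for 24 h, harvested and washed in PBS. 10^5 cells stained with annexin V-FITC and PI from a detection kit. Flow cytometry used unstained cells for voltage and compensation. Early plus late apoptotic quadrants (LR+UR) compared with control. Triplicate experiments.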

Assay [7] deals with HT-29. In words: Induction of apoptosis in human HT-29 cells assessed as increase in caspase-3 expression at IC50 by sandwich ELISA relative to untreated control. Format: functional. For orientation: ELISA stands for enzyme-linked immunosorbent assay.
The test system of another assay is MCF7. Nature of the assay: Antiproliferative activity against human MCF7 cells after 72 hrs by SRB assay. The settings on record: MCF7, 72 h. It counts as functional, cell-based. Summed up:
as §1

Assay [8] concerns HT-29. In words: Ratio of doxorubicin IC50 to compound IC50 for human HT-29 cells. It counts as functional.
The subject of assay [9] is HepG2. Nature of the assay: Induction of apoptosis in human HepG2 cells assessed as down regulation of Bcl2 expression at IC50 by sandwich ELISA relative to untreated control. It counts as functional.
The subject of assay [10] is HepG2. Nature of the assay: Cell cycle arrest in human HepG2 cells assessed as accumulation at preG1 phase at IC50 for 24 hrs by propidium iodide staining-based FACS analysis relative to untreated control. Format: functional. The method, boiled down: as §2
Assay [11] deals with HepG2. In words: Cell cycle arrest in human HepG2 cells assessed as reduction in G0/G1 phase at IC50 for 24 hrs by propidium iodide staining-based FACS analysis relative to untreated control. It counts as functional. The method, boiled down: as §2
The test system of assay [12] is HepG2. Nature of the assay: Cell cycle arrest in human HepG2 cells assessed as increase in S phase at IC50 for 24 hrs by propidium iodide staining-based FACS analysis relative to untreated control.
Assay [13] concerns HepG2. Nature of the assay: Ratio of doxorubicin IC50 to compound IC50 for human HepG2 cells. It counts as functional. The method, boiled down:
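SRB growth assay: HepG2 in RPMI-1640 + 10% heat-inactivated FBS, seeded 1000–2000 cells/well, dosed after 24 h with graded concentrations alongside doxorubicin for 72 h; TCA-fixed, SRB-stained, OD 564 nm. IC50 fitted as Boltzmann sigmoidal curve vs untreated controls, three separate experiments; ratio = doxorubicin IC50 / compound IC50 from the same assay.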

`COc1cccc2c1C(=O)c1c(O)c3c(c(O)c1C2=O)C[C@@](O)(C(=O)CO)C[C@@H]3O[C@H]1C[C@H](N)[C@H](O)[C@H](C)O1` [DOXORUBICIN]: the results for the pIC50 in the assay on HT-29 [1] and in the assay on HepG2 [2] were 5.11 and 5.46, respectively.
As for `O=C(Cn1nc(-c2ccccc2)c2ccccc2c1=O)Nc1cccc(Cl)c1`, the Ratio was 3 in the assay on HepG2 [3], 2.4 with HepG2 [6] and 5.6 in the assay with HT-29 [7]. Further, the result with HepG2 [4], in the assay on HepG2 [10] and in the assay with HepG2 [11] was inactive. In addition, the Activity came out at 43.5% in the assay on HepG2 [5] and 22% with HepG2 [9]. The results for the negative logarithm of the IC50 (pIC50) in the assay on HT-29 [1], in the assay on MCF7 and with HepG2 [2] were 5.52, 4.13 and 5.48, respectively. Besides, the “Ratio IC50” value in the assay on HT-29 [8] was determined as 2.5.
Consider `O=C(Cn1nc(Cc2ccccc2)c2ccccc2c1=O)Nc1cccc(C(F)(F)F)c1`, for which the Ratio with HepG2 [3] is listed as 2.8; in the assay on HepG2 [6] it was 2.7; with HepG2 [10], 9.4. Also, the Activity with HepG2 [5] was 39.9%; with HepG2 [12], 27.7%; with HepG2 [9], 22%; in the assay on HepG2 [11], 32.3%. Also, the pIC50 is 4.21 in the assay on HT-29 [1], 5.41 with MCF7 and 5.45 with HepG2 [2].
In the case of `O=C(Cn1nc(Cc2ccccc2)c2ccccc2c1=O)Nc1ccccc1`, the pIC50 was 4.02 in the assay with HT-29 [1], 4.44 with MCF7 and 4.18 in the assay with HepG2 [2].
Regarding `O=C(Cn1nc(Cc2ccccc2)c2ccccc2c1=O)Nc1cccc(Cl)c1`, the negative-log IC50 (pIC50) in the assay on HT-29 [1] was 5.43; in the assay with MCF7, 4.97; in the assay with HepG2 [2], 4.85. Besides, the “Ratio IC50” value in the assay with HT-29 [8] turned out to be 2.
As to `O=C(Cn1nc(Cc2ccccc2)c2ccccc2c1=O)Nc1ccc(F)cc1`, the pIC50 was 4.01 with HT-29 [1], 4.52 with MCF7 and 4.57 with HepG2 [2].
The corresponding values for `O=C(Cn1nc(-c2ccccc2)c2ccccc2c1=O)Nc1ccc(F)cc1` are 4.33, 4.46 and 4.97.
Regarding `O=C(Cn1nc(-c2ccccc2)c2ccccc2c1=O)Nc1ccc(Cl)cc1`, the pIC50 in the assay with HT-29 [1] is 5.40; in the assay on MCF7, 4.48; in the assay on HepG2 [2] it was 4.99. Moreover, the “Ratio IC50” value in the assay with HT-29 [8] is reported as 1.9.
In the case of `O=C(Cn1nc(Cc2ccccc2)c2ccccc2c1=O)Nc1ccccc1Cl`, the Ratio is on record as 4 in the assay with HepG2 [3]; 1.9 in the assay with HepG2 [4]; 9.5 in the assay on HepG2 [6]; 28 with HepG2 [10]; 2 in the assay with HepG2 [11]. In addition, the Activity in the assay on HepG2 [5] is listed as 80.2%; in the assay on HepG2 [9] it was 34%. Moreover, the negative-log IC50 (pIC50) in the assay on HT-29 [1] was 4.37; in the assay with MCF7, 4.05; in the assay with HepG2 [2] it was 5.92. In addition, the “Ratio IC50” value with HepG2 [13] was 2.9.
Regarding `COc1ccc(NC(=O)Cn2nc(-c3ccccc3)c3ccccc3c2=O)cc1`, the pIC50 was < 4.00 in the assay with HT-29 [1], 4.11 with MCF7 and < 4.00 in the assay with HepG2 [2].
For the molecule `O=C(Cn1nc(Cc2ccccc2)c2ccccc2c1=O)Nc1ccc(Cl)cc1`, the pIC50 was 5.53 in the assay on HT-29 [1], 4.89 in the assay with MCF7 and < 4.00 in the assay on HepG2 [2]. Moreover, in the assay on HT-29 [8], the “Ratio IC50” value came to 2.6.
Turning to `O=C(Cn1nc(-c2ccccc2)c2ccccc2c1=O)Nc1ccccc1`, the negative logarithm of the IC50 (pIC50) with HT-29 [1] is 4.00; with MCF7, 4.37; with HepG2 [2], 4.87.
As for `O=C(Cn1nc(-c2ccccc2)c2ccccc2c1=O)Nc1cccc(C(F)(F)F)c1`, the Ratio with HepG2 [3] is 2.5; in the assay with HepG2 [6], 2.1. For the same molecule, the outcome in the assay on HepG2 [4], in the assay with HepG2 [10] and in the assay on HepG2 [11] was inactive. The Activity in the assay on HepG2 [5] is given as 44%; with HepG2 [9] it was 9.6%. Further, the pIC50 with HT-29 [1] was 4.39; with MCF7, 4.24; in the assay on HepG2 [2], 5.46.
`COc1ccc(NC(=O)Cn2nc(Cc3ccccc3)c3ccccc3c2=O)cc1`: the negative-log IC50 (pIC50) in the assay on HT-29 [1] is < 4.00; with MCF7, 4.21; with HepG2 [2] it was 4.16.
The corresponding values for `O=C(Cn1nc(-c2ccccc2)c2ccccc2c1=O)Nc1ccccc1Cl` are 4.05, 4.52 and 4.48.

Usually pIC50 stands for −log10 of the IC50, conventionally taken in molar units.

The record behind these values is ChEMBL document CHEMBL3352276, “Design, synthesis and in vitro antitumor activity of novel N-substituted-4-phenyl/benzylphthalazin-1-ones” (Eur J Med Chem, 2015).
